Values joined by “and” are separate entries in the source; they are usually repeats but may differ in a detail not shown here. Equal values may be shown once.

Common to all, as to assay type: ADME, organism-based
Data set [1] has as its system Homo sapiens. Nature of the data set: Effect on glomerular filtration in human very low birth weight preterm neonates urine assessed as creatinine excretion at 15 mg/kg, iv administered every 12 hrs after 24 hrs. Further details: dose 15 mg/kg, route intravenous. The conditions noted are these: in vivo. The gist of the method: (§1)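 Creatinine excretion was measured in urine collected in 4-h intervals over the 12 h after a steady-state IV penicillin G dose (25,000 or 50,000 IU/kg q12h). Diapers were weighed to estimate losses, and a period was accepted if ≥90% of its output was collected. Excretion is expressed per 24 h per kg.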

Data set [2] relates to Homo sapiens. Nature of the data set: Effect on glomerular filtration in human very low birth weight preterm neonates urine assessed as creatinine excretion at 30 mg/kg, iv administered every 12 hrs after 24 hrs. Particulars: in vivo. Further details: dose 30 mg/kg, route intravenous. The gist of the method:
as §1

Data set [3] deals with Homo sapiens. Description: Effect on glomerular filtration in human very low birth weight preterm neonates urine assessed as creatinine clearance at 30 mg/kg, iv administered every 12 hr after 24 hrs. More on the design: dose 30 mg/kg, route intravenous. Particulars: in vivo.
Data set [4] is described as follows: Half life in human very low birth weight preterm neonates at 28 mg/kg, iv administered every 12 hrs after 24 hrs. The conditions noted are these: in vivo. More on the design: dose 28 mg/kg, route intravenous. In a few lines: (§2)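 Penicillin G was diluted in normal saline to 50,000 IU/ml and given as a slow (~2 min) IV bolus q12h (group 1, 50,000 IU/kg; group 2, 25,000 IU/kg) to neonates of <28 wk GA and <1,200 g. Plasma was sampled at steady state (doses 3–8): predose and at 2 and 30 min, 1.5, 4, 8 and 12 h. Assay by HPLC-UV (200 nm). AUC0-12 by log-linear trapezoidal rule; noncompartmental bolus model.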

Data set [5] can be described thus: Half life in human very low birth weight preterm neonates at 14.3 mg/kg, iv administered every 12 hrs after 24 hrs. Further details: dose 14.3 mg/kg, route intravenous. Particulars: in vivo. In a few lines:
as §2

Data set [6] can be described thus: Half life in human term neonates at 15 mg/kg, im administered every 12 hrs after 24 hrs. More on the design: dose 15 mg/kg, route intramuscular. Particulars: in vivo.
Data set [7] is described as follows: Half life in human adults at […], iv administered every 12 hrs after 24 hrs. More on the design: route intravenous. The conditions noted are these: in vivo.
Data set [8] is described as follows: Cmax in human very low birth weight preterm neonates at 28 mg/kg, iv administered every 12 hrs after 24 hrs. The conditions noted are these: in vivo. More on the design: dose 28 mg/kg, route intravenous. In a few lines:
as §2

Data set [9] can be described thus: Cmax in human very low birth weight preterm neonates at 14 mg/kg, iv administered every 12 hrs after 24 hrs. The conditions noted are these: in vivo. Further details: dose 14 mg/kg, route intravenous. In a few lines:
as §2

The nature of data set [10]: Cmax in human term neonates at 15 mg/kg, im administered every 12 hrs after 24 hrs. Further details: dose 15 mg/kg, route intramuscular. The conditions noted are these: in vivo.
Data set [11] is described as follows: Cmax in human adults at […], iv administered every 12 hrs after 24 hrs. More on the design: route intravenous. Particulars: in vivo.
A short description of data set [12]: Cmin in human very low birth weight preterm neonates at 28 mg/kg, iv administered every 12 hrs after 24 hrs. Further details: dose 28 mg/kg, route intravenous. Particulars: in vivo, read-out: Cmin. In a few lines: as §2
Data set [13] is described as follows: Clearance in human very low birth weight preterm neonates at 28 mg/kg, iv administered every 12 hrs after 24 hrs. Further details: dose 28 mg/kg, route intravenous. The conditions noted are these: in vivo. The gist of the method: as §2
A short description of data set [14]: Clearance in human very low birth weight preterm neonates at 14 mg/kg, iv administered every 12 hrs after 24 hrs. More on the design: dose 14 mg/kg, route intravenous. The conditions noted are these: in vivo. The gist of the method: as §2
In data set [15] the test system is Homo sapiens. Nature of the data set: Effect on glomerular filtration in human very low birth weight preterm neonates urine assessed as creatinine clearance at 15 mg/kg, iv administered every 12 hr after 24 hrs. Further details: dose 15 mg/kg, route intravenous. Particulars: in vivo.
Data set [16] can be described thus: Effect on glomerular filtration in human very low birth weight preterm neonates urine assessed as drug clearance at 30 mg/kg, iv administered every 12 hrs after 24 hrs. Further details: dose 30 mg/kg, route intravenous. Particulars: read-out: CL_renal.
The nature of data set [17]: Effect on glomerular filtration in human very low birth weight preterm neonates urine assessed as drug clearance at 15 mg/kg, iv administered every 12 hrs after 24 hrs. More on the design: dose 15 mg/kg, route intravenous. The conditions noted are these: read-out: CL_renal.
Data set [18] can be described thus: Volume of distribution at steady state in human very low birth weight preterm neonates at 28 mg/kg, iv. More on the design: dose 28 mg/kg, route intravenous. Particulars: in vivo, read-out: Vdss. In a few lines: as §2
Data set [19] can be described thus: Volume of distribution at steady state in human very low birth weight preterm neonates at 14 mg/kg, iv. More on the design: dose 14 mg/kg, route intravenous. Particulars: in vivo, read-out: Vdss. The gist of the method: as §2
The subject of data set [20] is Homo sapiens. Description: Volume of distribution at steady state in human term neonates at 15 mg/kg, im administered every 12 hrs after 24 hrs. More on the design: dose 15 mg/kg, route intramuscular. Particulars: in vivo.
The nature of data set [21]: Volume of distribution at steady state in human adults at […], iv administered every 12 hrs after 24 hrs. Further details: route intravenous. Particulars: in vivo, read-out: Vdss.
A short description of data set [22]: AUC (0 to 12) in human very low birth weight preterm neonates at 28 mg/kg, iv administered every 12 hrs after 24 hrs. Further details: time < 12 hr, dose 28 mg/kg, route intravenous. The conditions noted are these: plasma. The gist of the method: as §2
Data set [23] in a line: AUC (0 to 12) in human very low birth weight preterm neonates at 14 mg/kg, iv administered every 12 hrs after 24 hrs. Particulars: plasma. More on the design: time < 12 hr, dose 14 mg/kg, route intravenous. In a few lines:
as §2

In the case of `CC1(C)S[C@@H]2[C@H](NC(=O)Cc3ccccc3)C(=O)N2[C@H]1C(=O)O` [PENICILLIN G], the Activity with Homo sapiens [1] worked out at 70.6 µmol/kg; in the data set with Homo sapiens [2], 50.6 µmol/kg. The Creatinine_CL with Homo sapiens [3] was 0.26 ml/min and 0.3 ml/min.kg; in the data set on Homo sapiens [15], 0.53 ml/min and 0.57 ml/min.kg. Moreover, the half-life (in general, how long it takes for the measured level to halve) in [4] was 3.8 h; in data set [5] it was 4.6 h; in data set [6] it was 3.4 h; in data set [7] it was 0.5 h. Besides, the Cmax (in general, the highest concentration seen after dosing) in data set [8] is 146000 ng/mL; in [9], 58900 ng/mL; in data set [10], 22000 ng/mL; in data set [11], 45000 ng/mL. In addition, in [12], the concentration at 24 h turned out to be 7100 ng/mL. Besides, the clearance – broadly, the volume of plasma or blood freed of the substance per unit of time – in data set [13] worked out at 1.2 mL/min/kg; in [14] it was 1.5 mL/min/kg. Moreover, the CL renal in data set [16] was 0.27 mL/min and 0.46 mL/min/kg; in [17], 0.31 mL/min and 0.38 mL/min/kg. The Vd in data set [18] is 0.41 L/kg; in data set [19], 0.64 L/kg; in [21], 0.5 L/kg. Further, the Vdss in the data set with Homo sapiens [20] came out at 0.51 L/kg. The AUC (as a rule, the area under the concentration-time curve, a measure of exposure) at 12 h is 389 µg·h/mL in [22] and 161 µg·h/mL in data set [23].

The values above are taken from ChEMBL document CHEMBL1143817, “Pharmacokinetics of penicillin g in very-low-birth-weight neonates” (Antimicrob Agents Chemother, 2007).
